Measured values of several laboratories.
Protocols differ between the studies behind these lines.
Target: Serine/threonine-protein kinase 16 (STK16, Homo sapiens, UniProt O75716)

Structure (SMILES)	read-out	technique	concentration	remaining binding [%]
CCCOc1ccc([C@H]2[C@H](C(=O)O)[C@@H](c3ccc4c(c3)OCO4)CN2CC(=O)Nc2c(CC)cccc2CC)cc1	cell-free assay	competition with immobilised ligand	1 µM	72
c1cnn2ncc(-c3ccnc(N4CCC45COC5)n3)c2c1	binding		1 µM	78
CCc1ccccc1C(=O)Nc1n[nH]c2c(C)c(F)c(C3C(C#N)=C(C)N(C)C(C)=C3C#N)cc12	cell-free assay	competition with immobilised ligand	1 µM	79
O=C(c1ccc(Nc2ncc(Cl)c(-c3cc4ccccc4s3)n2)cc1)N1CCC(N2CCCC2)CC1	binding	competition with immobilised ligand	1 µM	5.6
CN(C)c1nccc(-c2cnn3ncccc23)n1	binding		1 µM	87
Cc1cc(C)c(-n2ccn3nc(-c4cccnc4)cc23)cc1NC(=O)c1cc(C#N)cc(S(F)(F)(F)(F)F)c1	cell-free assay	competition with immobilised ligand	0.1 µM	64.3
COc1cnc(Nc2cccc(S(N)(=O)=O)c2)nc1N1CCN(c2ccccc2)C(=O)C1	binding	competition with immobilised ligand	1 µM	30
C[C@@H](c1ccc(-n2cnc3c(N)ncnc32)cc1)N1CCc2nn(C)c(Cc3ccccc3)c2C1=O	binding	competition with immobilised ligand	0.1 µM	85
O=C(c1ccc(Nc2ncc(Cl)c(-c3ccc(Cl)s3)n2)cc1)N1CCC(N2CCCC2)CC1	binding	competition with immobilised ligand	1 µM	0.05
CN(C)c1ncc(F)c(-c2cnn3ncccc23)n1	binding		1 µM	87
O=C(c1ccc(Nc2nccc(-c3cc4ccccc4s3)n2)cc1)N1CCC(N2CCCC2)CC1	binding	competition with immobilised ligand	1 µM	18
COc1ccc2cc(OCC3(C(=O)O)CN(C(=O)c4ccc(F)cc4)C3)ccc2c1	cell-free assay	competition with immobilised ligand	1 µM	88
COc1cc(Nc2nccc(-c3cnn4nc(OC)ccc34)n2)cc(C(F)(F)F)c1	binding	competition with immobilised ligand	1 µM	53
CCN1CCN(Cc2ccc(C(=O)Nc3ccc(C)c(Oc4ccc5c(c4)CC(=O)N5)c3)cc2C(F)(F)F)CC1	binding	competition with immobilised ligand	1 µM	100
CN(CCCC(F)(F)F)c1nccc(-c2cnn3ncccc23)n1	binding		1 µM	79
O=C(NCC1CCOCC1)c1n[nH]cc1NC(=O)c1c(F)cccc1F	binding	competition with immobilised ligand	1 µM	91
COc1cnc(Nc2cccc(S(N)(=O)=O)c2)nc1N1CCN(c2ccccc2)CC1	binding	competition with immobilised ligand	1 µM	57
CCCCN(CCCC)C(=O)CN1C[C@H](c2cc(OC)c3c(c2)OCO3)[C@@H](C(=O)O)[C@@H]1CC(C)(C)CCC	cell-free assay	competition with immobilised ligand	1 µM	100
F[C@@H]1CCN(c2nccc(-c3cnn4ncccc34)n2)C1	binding		1 µM	100
COc1cccc(CNC(=O)c2nc3scc(COCc4ccc(C(=O)O)cc4)c3c(=O)[nH]2)c1	cell-free assay	competition with immobilised ligand	1 µM	87.2
N[C@H]1CCN(c2nccc(-c3cnn4ncccc34)n2)C1	binding		1 µM	91
